Laboratory results published in article PMC2806602 (The Journal of neuroscience : the official journal of the …, 2009).
Numbering of substitutions follows the chain as printed.

Assays:
GluRδ2^Lc D742A = biological target: T1, GluRδ2^Lc D742A (Rattus norvegicus, UniProt Q63226, A654T/D742A); experiment: Two-electrode voltage-clamp recordings in Xenopus oocytes, GluRδ2^Lc D742A; format: cell-based; settings: 3 mM Ca^2+; baseline spontaneously active current; ± SEM
T1 sequence (Q63226 24-1007 A654T/D742A): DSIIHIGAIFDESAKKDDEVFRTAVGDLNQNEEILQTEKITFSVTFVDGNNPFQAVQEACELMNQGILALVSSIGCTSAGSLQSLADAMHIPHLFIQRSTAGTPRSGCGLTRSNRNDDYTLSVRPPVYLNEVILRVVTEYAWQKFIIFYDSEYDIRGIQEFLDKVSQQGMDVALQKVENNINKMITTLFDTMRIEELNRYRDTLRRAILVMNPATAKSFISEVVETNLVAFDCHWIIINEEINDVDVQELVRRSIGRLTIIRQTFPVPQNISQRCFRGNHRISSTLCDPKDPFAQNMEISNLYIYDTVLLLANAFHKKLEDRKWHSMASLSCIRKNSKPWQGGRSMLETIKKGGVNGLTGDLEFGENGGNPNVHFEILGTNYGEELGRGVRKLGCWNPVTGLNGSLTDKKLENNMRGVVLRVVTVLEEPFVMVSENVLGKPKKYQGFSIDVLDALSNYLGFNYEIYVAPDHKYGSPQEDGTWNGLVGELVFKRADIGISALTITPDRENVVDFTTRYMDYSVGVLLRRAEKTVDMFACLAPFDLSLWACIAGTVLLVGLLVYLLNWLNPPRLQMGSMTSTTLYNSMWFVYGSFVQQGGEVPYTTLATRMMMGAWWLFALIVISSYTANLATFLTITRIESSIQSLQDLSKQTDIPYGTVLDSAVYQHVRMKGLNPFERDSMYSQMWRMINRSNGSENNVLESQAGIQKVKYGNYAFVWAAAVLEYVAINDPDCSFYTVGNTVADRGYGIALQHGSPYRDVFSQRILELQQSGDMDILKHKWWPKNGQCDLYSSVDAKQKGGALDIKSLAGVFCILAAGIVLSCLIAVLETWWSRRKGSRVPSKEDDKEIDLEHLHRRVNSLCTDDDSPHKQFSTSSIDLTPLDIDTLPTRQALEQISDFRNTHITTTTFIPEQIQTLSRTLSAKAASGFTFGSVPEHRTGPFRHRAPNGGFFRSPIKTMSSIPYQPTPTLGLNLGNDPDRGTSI
Summary of the method: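 Oocytes expressing the Lc mutant were kept in 25 μM NASP to prevent cytotoxicity. Two-electrode voltage clamp at −40 mV and 23°C, 24–72 h after cRNA injection. Bath: 90 mM NaCl, 3 mM KCl, 0.5 mM BaCl2, 10 mM HEPES, pH 7.6. Choline or NMDG chloride balanced Cl− and osmolarity. Values are fold increase over the Ca2+-free spontaneously active baseline on applying 3 mM Ca2+, given as mean ± SEM over oocytes.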

GluRδ2^Wt C811S = biological target: T2, GluRδ2^Wt C811S (Rattus norvegicus, UniProt Q63226, C811S); experiment: Two-electrode voltage-clamp recordings in Xenopus oocytes, GluRδ2^Wt C811S; format: cell-based; settings: data not shown
T2 sequence (Q63226 24-1007 C811S): T1 sequence (Q63226 24-1007 A654T/D742A) with T631A, A719D, C788S

| Compound | Ca^2+ potentiation (relative to baseline) (GluRδ2^Lc D742A) [fold] | response to D-serine (GluRδ2^Wt C811S) |
| --- | --- | --- |
| [Ca+2] [Ca^2+, calcium] | 3.5 ± 0.11 |  |
| N[C@H](CO)C(=O)O [D-serine] |  | Neither the C811S mutation nor the triple P528C+L789C+C811S mutation resulted in measurable responses |
